Here are results for 9 compounds from ChEMBL document CHEMBL2396650, “A potent small-molecule inhibitor of the MDM2-p53 interaction (MI-888) achieved complete and durable tumor regression in mice” (J Med Chem, 2013).

Calls of active or inactive are those of the source. The calls are words filed in the database; no cut-off is given here.

Data set [1] has as its system Liver microsomes. In words: Half life in rat liver microsomes. In kind it is ADME, Microsome. The method, boiled down: (§1)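 Half-life determined by incubation in mouse, rat and human liver microsomes; T1/2 in minutes.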
(Liver microsomes are vesicles of endoplasmic reticulum, rich in cytochrome P450 enzymes.)

Data set [2] deals with Liver microsomes. In words: Half life in human liver microsomes. The data set is classed as ADME, Microsome. Put shortly: as §1
Data set [3] deals with Rattus norvegicus. The experiment in a line: Cmax in Sprague-Dawley rat at 25 mg/kg, po. In kind it is ADME, organism-based. Set-up: dose 25 mg/kg, route oral. The conditions noted are these: in vivo.
Another data set relates to Liver. The experiment in a line: Half life in mouse liver microsomes. The data set is classed as ADME, Microsome. Put shortly: as §1
Data set [4] deals with Rattus norvegicus. The experiment in a line: Half life in Sprague-Dawley rat at 25 mg/kg, po. In kind it is ADME, organism-based. More on the design: dose 25 mg/kg, route oral. The conditions noted are these: in vivo.
The subject of data set [5] is Rattus norvegicus. In words: AUC (0 to t) in Sprague-Dawley rat at 25 mg/kg, po. The data set is classed as ADME, organism-based, Plasma. Set-up: dose 25 mg/kg, route oral. The conditions noted are these: in vivo.
Data set [6] concerns SJSA-1. In words: Antitumor activity against human SJSA1 cells xenografted in SCID mouse assessed as upregulation of MDM2 expression in tumor at 100 mg/kg, po measured at 24 hrs by Western blot analysis. Set-up: dose 100 mg/kg. The data set is classed as functional, organism-based. (Xenograft models place foreign cells or tissue in a host animal.)
For data set [7], the system named is SJSA-1. In words: Antitumor activity against human SJSA1 cells xenografted in SCID mouse assessed as tumor growth inhibition at 100 mg/kg, po qd administered for 2 weeks measured after 10 days. In kind it is functional, organism-based. More on the design: dose 100 mg/kg.
Data set [8] concerns Mus musculus. In words: Toxicity in mouse xenografted with human RS4:11 cells assessed as sign of toxicity at 100 to 200 mg/kg, po qd after 3 weeks. More on the design: dose 100-200 mg/kg, route oral. The conditions noted are these: in vivo, 504 h. The data set is classed as organism-based, RS4:11 cell. The method, boiled down:
(§2)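 RS4;11 acute leukemia xenografts in mice; dosing began when tumors averaged 150 mm3. Oral gavage of 100 or 200 mg/kg once daily for 3 weeks. Tumor volume tracked during and after dosing; body weight and signs of toxicity monitored throughout.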

The test system of data set [9] is Mus musculus. In words: Toxicity in SCID mouse xenografted with human SJSA1 cells assessed as sign of toxicity at 10 to 100 mg/kg, po qd measured after 2 weeks. In kind it is organism-based, SJSA-1. More on the design: dose 10-100 mg/kg, route oral. The conditions noted are these: in vivo, 336 h.
Another data set relates to RS4-11. The experiment in a line: Antitumor activity against human RS4:11 cells xenografted in mouse assessed as tumor regression at 200 mg/kg, po qd administered for 3 weeks measured after 26 days. In kind it is functional, organism-based. Set-up: dose 200 mg/kg. The method, boiled down:
as §2

A short description of data set [10]: Antitumor activity against human RS4:11 cells xenografted in mouse assessed as tumor growth inhibition at 100 mg/kg, po qd administered for 3 weeks measured after 4 days relative to vehicle-treated control. The data set is classed as functional. To be noted: read-out: TGI. The method, boiled down:
as §2

Data set [11] concerns SJSA-1. In words: Antitumor activity against human SJSA1 cells xenografted in SCID mouse assessed as upregulation of p21 expression in tumor at 100 mg/kg, po measured at 24 hrs by Western blot analysis. In kind it is functional, organism-based. More on the design: dose 100 mg/kg.
For data set [12], the system named is SJSA-1. The experiment in a line: Antitumor activity against human SJSA1 cells xenografted in SCID mouse assessed as upregulation of p53 expression in tumor at 100 mg/kg, po measured at 3 to 6 hrs by Western blot analysis. In kind it is functional, organism-based. Set-up: dose 100 mg/kg.
For data set [13], the system named is SJSA-1. The experiment in a line: Induction of apoptosis in human SJSA1 cells xenografted in SCID mouse assessed as PARP cleavage at 100 mg/kg, po measured at 1 to 6 hrs by Western blot analysis. The data set is classed as functional, organism-based. Set-up: dose 100 mg/kg.
Data set [14] has as its system SJSA-1. In words: Induction of apoptosis in human SJSA1 cells xenografted in SCID mouse assessed as caspase-3 cleavage at 100 mg/kg, po measured at 24 hrs by Western blot analysis. In kind it is functional, organism-based. More on the design: dose 100 mg/kg.
Data set [15] deals with SJSA-1. The experiment in a line: Antitumor activity against human SJSA1 cells xenografted in SCID mouse assessed as upregulation of p53 expression in tumor at 100 mg/kg, po measured at 24 hrs by Western blot analysis. The data set is classed as functional, organism-based. Set-up: dose 100 mg/kg.
Data set [16] deals with SJSA-1. The experiment in a line: Antitumor activity against human SJSA1 cells xenografted in SCID mouse assessed as tumor growth inhibition at 10 mg/kg, po qd measured after 2 weeks. More on the design: dose 10 mg/kg. In kind it is functional, organism-based.
Data set [17] concerns SJSA-1. In words: Induction of apoptosis in human SJSA1 cells xenografted in SCID mouse assessed as caspase-3 cleavage at 100 mg/kg, po measured at 1 to 6 hrs by Western blot analysis. In kind it is functional, organism-based. More on the design: dose 100 mg/kg.
The subject of data set [18] is SJSA-1. In words: Induction of apoptosis in human SJSA1 cells xenografted in SCID mouse assessed as PARP cleavage at 100 mg/kg, po measured at 24 hrs by Western blot analysis. The data set is classed as functional, organism-based. More on the design: dose 100 mg/kg.
In data set [19] the test system is SJSA-1. The experiment in a line: Antitumor activity against human SJSA1 cells xenografted in SCID mouse assessed as tumor growth inhibition at 100 mg/kg, po qd administered for 2 weeks measured after 5 days relative to vehicle-treated control. The data set is classed as functional. To be noted: read-out: TGI.
Data set [20] relates to SJSA-1. The experiment in a line: Antitumor activity against human SJSA1 cells xenografted in SCID mouse assessed as upregulation of p21 expression in tumor at 100 mg/kg, po measured at 3 to 6 hrs by Western blot analysis. The data set is classed as functional, organism-based. Set-up: dose 100 mg/kg.
Data set [21] can be described thus: Antitumor activity against human RS4:11 cells xenografted in mouse assessed as tumor growth inhibition at 200 mg/kg, po qd administered for 3 weeks measured after 4 days relative to vehicle-treated control. In kind it is functional. The conditions noted are these: read-out: TGI. Put shortly: as §2
In data set [22] the test system is SJSA-1. In words: Antitumor activity against human SJSA1 cells xenografted in SCID mouse assessed as tumor regression at 100 mg/kg, po qd administered for 2 weeks measured for 60 days. Set-up: dose 100 mg/kg. The data set is classed as functional, organism-based.
Data set [23] relates to SJSA-1. The experiment in a line: Antitumor activity against human SJSA1 cells xenografted in SCID mouse assessed as tumor growth inhibition at 30 mg/kg, po qd measured after 2 weeks. The data set is classed as functional, organism-based. More on the design: dose 30 mg/kg.
The subject of data set [24] is Mus musculus. In words: Toxicity in mouse xenografted with human RS4:11 cells assessed as body weight loss at 100 to 200 mg/kg, po qd after 3 weeks. In kind it is organism-based, RS4:11 cell. More on the design: dose 100-200 mg/kg, route oral. The conditions noted are these: in vivo, 504 h. The method, boiled down:
as §2

Data set [25] relates to SJSA-1. In words: Antitumor activity against human SJSA1 cells xenografted in SCID mouse assessed as upregulation of MDM2 expression in tumor at 100 mg/kg, po measured at 3 to 6 hrs by Western blot analysis. The data set is classed as functional, organism-based. More on the design: dose 100 mg/kg.
Data set [26] has as its system Mus musculus. The experiment in a line: Toxicity in SCID mouse xenografted with human SJSA1 cells assessed as body weight loss at 10 to 100 mg/kg, po qd measured after 2 weeks. More on the design: dose 10-100 mg/kg, route oral. The conditions noted are these: in vivo, 336 h. The data set is classed as organism-based, SJSA-1.

Usually Cmax stands for the maximum level reached in the sampled fluid or tissue. With `CC(C)(C)C[C@@H]1N[C@@H](C(=O)NCC[C@H](O)CO)[C@H](c2cccc(Cl)c2F)[C@]12C(=O)Nc1cc(Cl)ccc12`, the t1/2 in the data set on Liver microsomes [1] was 0.272 h; with Liver microsomes [2], more than 1 h; in the data set on Liver, more than 1 h; in the data set on Rattus norvegicus [4] it was 3.4 h. Also, the highest concentration (Cmax) in the data set with Rattus norvegicus [3] came out at 675 ng/mL. In addition, in the data set on Rattus norvegicus [5], the AUCt is 2140 ng·h/mL.

For the compound `CC(C)(C)C[C@@H]1N[C@@H](C(=O)N[C@H]2CC[C@@H](O)C2)[C@H](c2cccc(Cl)c2F)[C@]12C(=O)Nc1cc(Cl)ccc12`, the t1/2 in the data set with Liver microsomes [1] turned out to be 0.0633 h; in the data set on Liver microsomes [2], 0.067 h; with Liver, 0.025 h.

In the case of `CC(C)(C)C[C@@H]1N[C@@H](C(=O)N[C@H]2C[C@H](O)C2)[C@H](c2cccc(Cl)c2F)[C@]12C(=O)Nc1cc(Cl)ccc12`, the t1/2 in the data set on Liver microsomes [1] is 0.318 h; in the data set with Liver microsomes [2], 0.902 h; in the data set on Liver it was more than 1 h.

For `CC(C)(C)C[C@@H]1N[C@@H](C(=O)N[C@H]2C[C@@](C)(O)C2)[C@H](c2cccc(Cl)c2F)[C@]12C(=O)Nc1cc(Cl)ccc12`, the result with SJSA-1 [6], with SJSA-1 [11], with SJSA-1 [13], in the data set with SJSA-1 [15] and with SJSA-1 [17] was inactive. Also, the TGI result in the data set on SJSA-1 [7] and with SJSA-1 [23] was “Active” each time. Besides, the Activity entry in the data set with Mus musculus [8], with Mus musculus [9], in the data set on Mus musculus [24] and with Mus musculus [26] was “Non-toxic” in each case. The results for the t1/2 in the data set on Liver microsomes [1], with Liver and in the data set with Rattus norvegicus [4] were more than 1 h, more than 1 h and 3.2 h, respectively. In addition, the outcome in the data set with RS4-11, in the data set with SJSA-1 [12], in the data set with SJSA-1 [14], in the data set on SJSA-1 [18], in the data set on SJSA-1 [20] and in the data set on SJSA-1 [22] was Active. Besides, the outcome in the data set with SJSA-1 [25] was Active. Also, the inhibition in vivo at 100 mg/kg in data set [10] is 61%; in the data set on SJSA-1 [19] it was more than 70%. Also, the Cmax in the data set on Rattus norvegicus [3] is 1726 ng/mL. In addition, the TGI entry in the data set with SJSA-1 [16] was “inactive”. Further, in data set [21], the inhibition in vivo at 200 mg/kg stood at 80%. The same compound yielded an AUCt in the data set on Rattus norvegicus [5] of 14900 ng·h/mL.

In the data set with Liver microsomes [2], `CC(C)(C)C[C@@H]1N[C@@H](C(=O)N[C@H]2C[C@](C)(O)C2)[C@H](c2cccc(Cl)c2F)[C@]12C(=O)Nc1cc(Cl)ccc12` yielded a t1/2 of more than 1 h.

With `CC(C)(C)C[C@H]1N[C@@H](C(=O)NCC[C@H](O)CO)[C@H](c2cccc(Cl)c2)[C@@]12C(=O)Nc1cc(Cl)c(F)cc12`, the t1/2 with Liver microsomes [1] was 0.337 h; with Liver microsomes [2], more than 1 h; in the data set on Liver, more than 1 h.

Take `CC(C)(C)C[C@@H]1N[C@@H](C(=O)NCC(C)(C)O)[C@H](c2cccc(Cl)c2F)[C@]12C(=O)Nc1cc(Cl)ccc12`: the t1/2 with Liver microsomes [1], in the data set on Liver microsomes [2] and with Liver was more than 1 h each time.

For the compound `CC(C)(C)C[C@@H]1N[C@@H](C(=O)N[C@H]2C[C@@H](O)C2)[C@H](c2cccc(Cl)c2F)[C@]12C(=O)Nc1cc(Cl)ccc12`, the t1/2 in the data set on Liver microsomes [1] is 0.368 h; in the data set on Liver microsomes [2] it was 0.513 h; in the data set on Liver it was 0.343 h.

In the case of `CC(C)(C)C[C@@H]1N[C@@H](C(=O)N[C@H]2CC[C@H](O)C2)[C@H](c2cccc(Cl)c2F)[C@]12C(=O)Nc1cc(Cl)ccc12`, the t1/2 in the data set on Liver microsomes [1] was 0.352 h; with Liver microsomes [2], 0.918 h; in the data set with Liver, more than 1 h.
